# Columns and labels:
# Assay type in all cases: ADME
# [1] = target: T1, UDP-glucuronosyltransferase 1A10 (Homo sapiens, UniProt Q9HAW8); assay: Drug metabolism assessed as recombinant human C-terminal His-tagged UGT1A10-mediated 16-epiestriol-3-glucuronide formation after 15 to 60 mins by Michaelis-Menten equation analysis in presence of UDPGA; conditions: recombinant enzyme
# T1 sequence (Q9HAW8 whole entry): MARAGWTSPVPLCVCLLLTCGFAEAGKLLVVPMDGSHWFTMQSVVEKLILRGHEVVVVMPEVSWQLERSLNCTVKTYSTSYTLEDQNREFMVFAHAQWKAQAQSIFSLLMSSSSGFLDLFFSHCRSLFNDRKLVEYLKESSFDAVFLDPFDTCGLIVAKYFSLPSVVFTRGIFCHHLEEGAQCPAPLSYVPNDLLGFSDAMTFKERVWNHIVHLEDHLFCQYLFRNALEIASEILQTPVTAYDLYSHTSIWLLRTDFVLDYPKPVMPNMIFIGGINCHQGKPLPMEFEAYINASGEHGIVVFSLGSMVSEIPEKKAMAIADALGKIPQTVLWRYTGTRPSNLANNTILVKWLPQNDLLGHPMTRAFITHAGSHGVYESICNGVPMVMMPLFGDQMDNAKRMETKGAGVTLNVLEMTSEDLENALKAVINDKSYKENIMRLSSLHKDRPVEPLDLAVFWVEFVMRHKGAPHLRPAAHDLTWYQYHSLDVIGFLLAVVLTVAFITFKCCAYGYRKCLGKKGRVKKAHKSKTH
# In short: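 For kinetics, the aglycone ranged from 0.2 to 300 μM in DMSO (10% final) with 5 mM UDPGA, 10 mM MgCl₂ and 50 mM phosphate pH 7.4. Enzyme was UGT-enriched insect cell membranes. Incubation was 15–60 min at 37°C, in triplicate, keeping substrate consumption ≤10%. Products were measured by HPLC and fitted to Michaelis-Menten. Rates were normalized to expression level.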
# [2] = target: UDP-glucuronosyltransferase 1A7 (Homo sapiens, UniProt Q9HAW7); assay: Drug metabolism assessed as recombinant human C-terminal His-tagged UGT1A7-mediated 16-epiestriol-3-glucuronide formation after 15 to 60 mins by Michaelis-Menten equation analysis in presence of UDPGA; conditions: recombinant enzyme
# [3] = target: T2, UDP-glucuronosyltransferase 1A8 (Homo sapiens, UniProt Q9HAW9); assay: Drug metabolism assessed as recombinant human C-terminal His-tagged UGT1A8-mediated estradiol-3-glucuronide formation at 200 uM after 15 to 60 mins by HPLC analysis in presence of UDPGA; conditions: recombinant enzyme
# T2 sequence (Q9HAW9 whole entry): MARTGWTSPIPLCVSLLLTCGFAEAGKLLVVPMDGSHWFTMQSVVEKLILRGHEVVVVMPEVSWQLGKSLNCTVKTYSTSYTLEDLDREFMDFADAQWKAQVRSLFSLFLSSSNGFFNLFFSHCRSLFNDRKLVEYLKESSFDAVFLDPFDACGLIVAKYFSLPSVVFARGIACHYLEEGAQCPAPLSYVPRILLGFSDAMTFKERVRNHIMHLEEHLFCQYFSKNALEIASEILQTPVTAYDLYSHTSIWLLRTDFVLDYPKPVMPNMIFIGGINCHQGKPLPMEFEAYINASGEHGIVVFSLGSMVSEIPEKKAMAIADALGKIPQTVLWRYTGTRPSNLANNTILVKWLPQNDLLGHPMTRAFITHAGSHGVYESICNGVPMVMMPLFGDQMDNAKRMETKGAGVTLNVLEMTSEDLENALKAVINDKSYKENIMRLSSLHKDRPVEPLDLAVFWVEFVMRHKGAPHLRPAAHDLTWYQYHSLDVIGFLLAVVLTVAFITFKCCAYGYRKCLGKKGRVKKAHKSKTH
# In short: (§1)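 Screening at a single substrate concentration of 200 μM, in triplicate. The reaction used 5 or 50 µg of UGT-enriched insect cell membranes in 50 mM phosphate pH 7.4 with 10 mM MgCl₂ and 5 mM UDPGA, 10% final DMSO. Incubation was 15–60 min at 37°C. Perchloric acid stopped the reaction and supernatants were analysed by HPLC. Controls lacked UDPGA. Rates were normalized to relative UGT expression level.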
# [4] = Drug metabolism in human intestine microsomes assessed as estriol-17-glucuronide formation after 15 to 60 mins by Michaelis-Menten equation analysis in presence of UDPGA
# In short: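 Pooled human intestine microsomes (6 donors), 0.5 or 10 µg, with alamethicin at 5% of total protein. Incubated with 50 mM phosphate pH 7.4, 10 mM MgCl₂, 5 mM UDPGA and 10% DMSO for 15–60 min at 37°C. Each glucuronide regioisomer quantified by HPLC, in triplicate, with substrate consumption at or below 10%.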
# [5] = target: T3, UDP-glucuronosyltransferase 1A1 (Homo sapiens, UniProt P22309); assay: Drug metabolism assessed as recombinant human C-terminal His-tagged UGT1A1-mediated 17-epiestriol-3-glucuronide formation at 200 uM after 15 to 60 mins by HPLC analysis in presence of UDPGA; conditions: recombinant enzyme; in short: as §1
# T3 sequence (P22309 whole entry): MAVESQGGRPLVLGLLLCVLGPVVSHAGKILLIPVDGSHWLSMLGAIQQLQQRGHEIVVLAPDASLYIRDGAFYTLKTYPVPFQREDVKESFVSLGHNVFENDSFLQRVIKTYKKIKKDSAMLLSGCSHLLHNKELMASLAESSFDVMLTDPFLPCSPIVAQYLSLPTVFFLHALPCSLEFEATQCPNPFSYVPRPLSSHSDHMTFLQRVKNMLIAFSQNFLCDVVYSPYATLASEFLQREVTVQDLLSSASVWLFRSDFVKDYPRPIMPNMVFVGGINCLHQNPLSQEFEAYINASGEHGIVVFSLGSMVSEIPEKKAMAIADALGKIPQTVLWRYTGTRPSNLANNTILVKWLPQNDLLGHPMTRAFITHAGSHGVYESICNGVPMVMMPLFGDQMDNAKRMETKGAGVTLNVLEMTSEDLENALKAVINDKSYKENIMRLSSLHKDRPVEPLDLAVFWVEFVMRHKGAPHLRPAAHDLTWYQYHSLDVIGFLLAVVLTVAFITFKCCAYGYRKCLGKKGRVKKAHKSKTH
# UDP-glucuronosyltransferase 1A7, sequence (Q9HAW7 whole entry): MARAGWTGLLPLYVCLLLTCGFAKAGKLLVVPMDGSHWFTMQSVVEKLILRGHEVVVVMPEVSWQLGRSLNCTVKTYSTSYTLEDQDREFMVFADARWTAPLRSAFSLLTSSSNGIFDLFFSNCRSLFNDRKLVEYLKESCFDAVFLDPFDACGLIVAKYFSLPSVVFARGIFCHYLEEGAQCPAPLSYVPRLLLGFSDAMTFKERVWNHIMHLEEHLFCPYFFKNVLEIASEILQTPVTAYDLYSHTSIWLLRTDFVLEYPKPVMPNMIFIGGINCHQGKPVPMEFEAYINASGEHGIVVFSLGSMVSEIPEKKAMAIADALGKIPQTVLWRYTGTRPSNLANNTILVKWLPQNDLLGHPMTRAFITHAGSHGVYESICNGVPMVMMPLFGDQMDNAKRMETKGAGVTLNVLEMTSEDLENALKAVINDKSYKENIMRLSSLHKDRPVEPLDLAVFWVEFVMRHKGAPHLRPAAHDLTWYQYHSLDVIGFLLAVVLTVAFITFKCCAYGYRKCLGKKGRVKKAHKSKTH
compound,measurement,setting,value
C[C@]12CC[C@@H]3c4ccc(O)cc4CC[C@H]3[C@@H]1C[C@H](O)[C@@H]2O [EPIESTRIOL],Drug metabolism,[1],3500 pmol/min/mg
same,Drug metabolism,[2],0.5 pmol/min/mg
C[C@]12CC[C@@H]3c4ccc(O)cc4CC[C@H]3[C@@H]1CC[C@@H]2O [ESTRADIOL],Drug metabolism,[3],metabolite_detected
C[C@]12CC[C@@H]3c4ccc(O)cc4CC[C@H]3[C@@H]1C[C@@H](O)[C@@H]2O [ESTRIOL],Km,[4],1120 µM
same,Vmax,[4],2095 pmol/min/mg
C[C@]12CC[C@@H]3c4ccc(O)cc4CC[C@H]3[C@@H]1C[C@@H](O)[C@H]2O,Drug metabolism,[5],metabolite_detected
